Experimental data of several laboratories.
Each line is one published result; the experiments were not run side by side.
Target: Tyrosine-protein kinase Fer (FER, Homo sapiens, UniProt P16591)

Compound | effect on | mode | technique | cells | concentration | endpoint | value
CNc1cccc2cc(C(=O)Nc3ccc(C(=O)O)cc3)c(=O)[nH]c12 | enzyme activity | inhibitor |  |  | 10 µM | inhibition | 1.6%
COc1cc2c(N3CCN(C(=O)Nc4ccc(OC(C)C)cc4)CC3)ncnc2cc1OCCCN1CCCCC1 | cell-free assay |  |  |  | 0.5 µM | remaining signal | 104%
COc1cc2ncnc(Nc3ccc(Oc4ccccc4)c(C)c3C)c2cc1OC | enzyme activity | inhibitor |  |  | 1 µM | inhibition | 18%
CCCS(=O)(=O)Nc1ccc(F)c(C(=O)c2c[nH]c3ncc(-c4ccc(Cl)cc4)cc23)c1F | enzyme activity | inhibitor |  |  | 1 µM | inhibition | < 10%
C[C@@H]1CCN(C(=O)CC#N)C[C@@H]1N(C)c1ncnc2[nH]ccc12 | cell-free assay |  |  |  | 0.5 µM | remaining signal | 104%
C[C@@H]1CN(c2cc(-c3n[nH]c4ccc(OC5(C)CC5)cc34)ncn2)C[C@H](C)O1 | cell-free assay |  | competition with immobilised ligand |  | 0.1 µM | remaining binding | 86%
CC(C)(O)[C@H]1CC[C@H](Nc2ccc3ncc(-c4cccc(C(F)(F)F)c4)n3n2)CC1 | enzyme activity | inhibitor |  |  | 1 µM | remaining activity | 77.1%
Cc1c[nH]c2nccc(Oc3c(F)cc(Nc4cc(Cl)nc(N)n4)cc3F)c12 | cell-free assay |  | competition with immobilised ligand |  | 0.1 µM | remaining binding | 100%
COc1ccc(C(=O)Nc2sc3c(c2C(N)=O)CCCC3)cc1OC | enzyme activity | inhibitor |  |  | 0.5 µM | remaining activity | 89.8%
Cc1ccc(Nc2nccc(N(C)c3ccc4c(C)n(C)nc4c3)n2)cc1S(N)(=O)=O | enzyme activity | inhibitor |  |  | 10 µM | inhibition | 71%
Cc1ccc(C(=O)NCc2ccsc2)cc1C#Cc1cn(C(C)C)c2ncnc(N)c12 | enzyme activity | inhibitor |  |  | 1 µM | activity vs control | 92%
CNC(=O)c1cc2c(Oc3ccc(NC(=O)C4(C(=O)Nc5ccc(F)cc5)CC4)cc3)ccnc2cc1OC | enzyme activity | inhibitor | radiometric |  | 1 µM | inhibition | 74%
CCCCN(CCCC)C(=O)CN1C[C@H](c2cc(OC)c3c(c2)OCO3)[C@@H](C(=O)O)[C@@H]1CC(C)(C)CCC | cell-free assay |  | competition with immobilised ligand |  | 1 µM | remaining binding | 100%
N#CCCc1ccc2c(c1)-c1[nH]c3ccc([N+](=O)[O-])cc3c1CC(=O)N2 | cell-free assay |  |  |  | 0.5 µM | remaining signal | 72.7%
O=C(Nc1cnn(-c2csc(C(=O)NC3COC3)c2)c1)Nc1c(F)cccc1Cl | enzyme activity | inhibitor |  |  | 5 µM | remaining activity | 89.8%
COc1cc(Nc2c(C#N)cnc3cc(OCCCN4CCN(C)CC4)c(OC)cc23)c(Cl)cc1Cl | cell-free assay |  |  |  | 0.5 µM | remaining signal | 54.6%

Compound | effect on | mode | technique | cells | concentration | endpoint | value
O=C(N1CCS(=O)(=O)CC1)N1C[C@H](c2ccc(OC(F)(F)F)cc2)C[C@H](c2nc(C3CC3)no2)C1 | cell-free assay |  | competition with immobilised ligand |  | 1 µM | remaining binding | 100%
CNC(=O)c1cc(Oc2ccc(NC(=O)Nc3ccc(Cl)c(C(F)(F)F)c3)cc2)ccn1 | enzyme activity | inhibitor |  |  | 0.3 µM | inhibition | -8%
CCN(CC)CCNC(=O)c1c(C)[nH]c(/C=C2\C(=O)Nc3ccc(Cl)cc32)c1C | enzyme activity | inhibitor |  |  | 0.5 µM | remaining activity | 17.7%
C[C@@H](c1cccc(C#N)c1)n1cc(Cl)cc(C(N)=O)c1=N | cell-free assay |  | competition with immobilised ligand |  | 1 µM | remaining binding | 100%
CC(C)(C)c1nc2c(s1)c1nc(N)ncc1c1ccc(NS(=O)(=O)c3c(F)cccc3F)c(F)c12 | enzyme activity | inhibitor | radiometric |  | 1 µM | remaining activity | 111%
CN(C)C(=O)Cn1cc(-c2nc(C3(c4ccc(-c5cnc(N)nc5)cc4)CC3)no2)cn1 | cell-free assay |  | competition with immobilised ligand |  | 1 µM | remaining binding | 79%
O=c1cc(-c2cccc3c2Sc2ccccc2S3)oc(N2CCOCC2)c1 | enzyme activity | inhibitor |  |  | 0.5 µM | remaining activity | 103%
COc1cc(Cl)c(C(=O)N[C@@H](CN[C@H]2CC[C@@H](N)CC2)Cc2ccc(C#N)cc2)cc1-c1ccc(CN[C@H](C)c2ccc(C)cc2)o1 | enzyme activity | inhibitor |  |  | 1 µM | remaining activity | 96%
CCOCCn1cc(C(=O)Nc2ccc(-n3nc(-c4cccnc4)cc3C(F)(F)F)cn2)ccc1=O | cell-free assay |  | competition with immobilised ligand |  | 1 µM | remaining binding | 100%
C=CC(=O)Nc1cc(Nc2nccc(Nc3cc(Cl)c(F)cc3C(C)(C)O)n2)c(OC)cc1N1CC[C@@H](N(C)C)C1 | enzyme activity | inhibitor |  |  | 1 µM | inhibition | 8%
Cc1ccc(NC(=O)c2ccc(CN3CCN(C)CC3)cc2)cc1Nc1nc(-c2cccnc2)cs1 | cell-free assay |  |  |  | 0.5 µM | remaining signal | 97.6%
Cc1cnc(NC2CCOCC2)nc1-n1cnc(C(=O)NC(CN)c2cc(F)cc(Cl)c2)c1 (stereo not shown) | enzyme activity | inhibitor | radiometric |  | 1 µM | remaining activity | 104%
O=C(O)[C@@H]1[C@@H](Cn2nnc3ccccc3c2=O)CC[C@H]1C(=O)c1ccc(OCCC2CCOCC2)cc1 | cell-free assay |  | competition with immobilised ligand |  | 1 µM | remaining binding | 87%
CCN1CCN(Cc2ccc(NC(=O)c3ccc(C)c(/C=C/c4cnc5[nH]ccc5c4OC)c3)cc2C(F)(F)F)CC1 | target engagement in cells | inhibitor | chemoproteomics | A-375 | 50 nM | inhibition | -10.4%
CCN(CC)CCNC(=O)c1c(C)[nH]c(/C=C2\C(=O)Nc3ccc(F)cc32)c1C | enzyme activity | inhibitor |  |  | 0.3 µM | inhibition | -42%
